From ChEMBL document CHEMBL1772996, “Bioactive constituents from the roots of Panax japonicus var. major and development of a LC-MS/MS method for distinguishing between natural and artifactual compounds” (J Nat Prod, 2011) come the findings set out here.

Activity calls are given as the source filed them. The rule behind the calls is not given here.

Experiment [1] relates to HCT-8. The experiment in a line: Cytotoxicity against human HCT8 cells assessed as growth inhibition after 3 days by sulforhodamine B assay. It counts as functional, cell-based. (The SRB assay estimates cell density from bound dye.)
Experiment [2] has as its system Neutrophil. The experiment in a line: Inhibition of fMLP/CB-stimulated superoxide anion generation in human neutrophils. It counts as functional, cell-based. Summed up: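 Isolated human neutrophils (dextran sedimentation, Ficoll Hypaque, hypotonic lysis; >98% viable) with 0.5 mg/mL ferricytochrome c and 1 mM Ca2+, 37 °C 2 min, compound 5 min; CB 1 μg/mL 3 min, then 100 nM FMLP 10 min; SOD-inhibitable cytochrome c reduction followed continuously at 550 nm with stirring; mean ± S.E.M., n = 3–4; top concentration 30 μM.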

For experiment [3], the system named is Neutrophil. The experiment in a line: Inhibition of fMLP/CB-activated human neutrophil degranulation assessed as inhibition of elastase release using MeO-Suc-Ala-Ala-Pro-Val-p-nitroanilide as a substrate after 5 mins. It counts as functional, cell-based. Summed up:
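Neutrophils from dextran sedimentation, Ficoll Hypaque centrifugation and hypotonic erythrocyte lysis (>98% viable by trypan blue), held in Ca2+-free HBSS pH 7.4 at 4 °C; 5×10^5/mL cells with 100 μM substrate equilibrated 37 °C 2 min, compound 5 min, then 100 nM FMLP plus 0.5 μg/mL CB; A405 monitored continuously; expressed as % of initial rate in drug-free activated control; mean ± S.E.M., n = 3–4; top concentration 30 μM.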

The subject of experiment [4] is KB. The experiment in a line: Cytotoxicity against human KB cells assessed as growth inhibition after 3 days by sulforhodamine B assay. It counts as functional.
Experiment [5] concerns A549. The experiment in a line: Cytotoxicity against human A549 cells assessed as growth inhibition after 3 days by sulforhodamine B assay. It counts as functional, cell-based.
The subject of experiment [6] is DU-145. The experiment in a line: Cytotoxicity against human DU145 cells assessed as growth inhibition after 3 days by sulforhodamine B assay. It counts as functional.
Experiment [7] is described as follows: Inhibition of yeast alpha-glucosidase assessed as p-nitrophenol release after 20 mins by microplate spectrophotometer. Further details: species or system Saccharomyces cerevisiae.
Experiment [8] has as its system Neutrophil. The experiment in a line: Inhibition of fMLP/CB-stimulated superoxide anion generation in human neutrophils at 30 uM relative to control. It counts as functional. The gist of the method:
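Neutrophils isolated by dextran sedimentation, Ficoll Hypaque and hypotonic lysis, kept in Ca2+-free HBSS pH 7.4 at 4 °C. Given 0.5 mg/mL ferricytochrome c and 1 mM Ca2+, equilibrated 37 °C 2 min, compound 5 min. CB 1 μg/mL for 3 min, then 100 nM fMLP for 10 min. SOD-inhibitable ferricytochrome c reduction followed at 550 nm with stirring; mean ± S.E.M., n = 3–4.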

Experiment [9] concerns Neutrophil. The experiment in a line: Inhibition of superoxide anion generation in human neutrophils in response to fMLP/CB.

By IC50 is commonly meant the point on the concentration scale where inhibition reaches its midpoint. As to `COC(=O)[C@H]1O[C@@H](O[C@H]2CC[C@]3(C)[C@H]4CC=C5[C@@H]6CC(C)(C)CC[C@]6(C(=O)O[C@@H]6O[C@H](CO)[C@@H](O)[C@H](O)[C@H]6O)CC[C@@]5(C)[C@]4(C)CC[C@H]3C2(C)C)[C@H](O[C@H]2OC[C@@H](O)[C@H](O)[C@H]2O)[C@@H](O)[C@@H]1O` [PSEUDOGINSENOSIDE RT1 METHYL ESTER], the “growth inhibition (GI)” value in experiment [1], in [4], in experiment [5] and in [6] was “inactive” throughout. Further, the results for the IC50 in experiment [2] and in experiment [3] were 5.26 µM and 7.75 µM, respectively.

Regarding `C[C@H]1O[C@H](O[C@H]2[C@H](O)[C@@H](O)[C@@H](O[C@H]3[C@H](O)[C@@H](O)C(O)O[C@@H]3CO)O[C@@H]2CO)[C@H](O)[C@@H](O)[C@@H]1N[C@H]1C=C(CO)[C@@H](O)[C@H](O)[C@H]1O` (stereo not given in full) [ACARBOSE], the IC50 in experiment [7] was found to be 678 µM.

As for `CC1(C)CC[C@]2(C(=O)O[C@@H]3O[C@H](CO)[C@@H](O)[C@H](O)[C@H]3O)CC[C@]3(C)C(=CC[C@@H]4[C@@]5(C)CC[C@H](O[C@@H]6O[C@H](C(=O)O)[C@@H](O)[C@H](O)[C@H]6O)C(C)(C)[C@@H]5CC[C@]43C)[C@@H]2C1` [CHIKUSETSUSAPONIN IVA], the “growth inhibition (GI)” value in [1], in experiment [4], in [5] and in experiment [6] was “inactive” in each case. The IC50 in experiment [2] is 2.88 µM; in experiment [3], 4.76 µM.

The term inhibition denotes the relative decrease from the control value, in per cent. A low value points to little suppression. Regarding `CC1(C)CC[C@]2(C(=O)O[C@@H]3O[C@H](CO)[C@@H](O)[C@H](O)[C@H]3O)CC[C@]3(C)C(=CC[C@@H]4[C@@]5(C)CC[C@H](O)C(C)(C)[C@@H]5CC[C@]43C)[C@@H]2C1`, the “growth inhibition (GI)” value in experiment [1], in experiment [4], in [5] and in [6] was “inactive” each time. The compound further displayed an inhibition at 30 µM in experiment [8] of 43.6%. Besides, the IC50 in experiment [3] worked out at 9.64 µM.

Take `CC1(C)CC[C@]2(C(=O)O)CC[C@]3(C)C(=CC[C@@H]4[C@@]5(C)CC[C@H](O)C(C)(C)[C@@H]5CC[C@]43C)[C@@H]2C1` [OLEANOLIC_ACID]: the “growth inhibition (GI)” value in experiment [1], in experiment [4], in experiment [5] and in experiment [6] was “inactive” in each case. The IC50 in experiment [2] turned out to be 1.37 µM; in experiment [3] it was 0.75 µM.

Take `CCCCOC(=O)[C@H]1O[C@@H](O[C@H]2CC[C@]3(C)[C@H]4CC=C5[C@@H]6CC(C)(C)CC[C@]6(C(=O)O[C@@H]6O[C@H](CO)[C@@H](O)[C@H](O)[C@H]6O)CC[C@@]5(C)[C@]4(C)CC[C@H]3C2(C)C)[C@H](O)[C@@H](O)[C@@H]1O[C@@H]1O[C@@H](CO)[C@H](O)[C@H]1O` [TAIBAIENOSIDE I]: the “growth inhibition (GI)” value in experiment [1], in [4], in [5] and in [6] was “inactive” throughout. The IC50 in [2] stood at 2.24 µM; in experiment [3], 1.36 µM.

As to `COC(=O)[C@H]1O[C@@H](O[C@H]2CC[C@]3(C)[C@H]4CC=C5[C@@H]6CC(C)(C)CC[C@]6(C(=O)O[C@@H]6O[C@H](CO)[C@@H](O)[C@H](O)[C@H]6O)CC[C@@]5(C)[C@]4(C)CC[C@H]3C2(C)C)[C@H](O)[C@@H](O)[C@@H]1O`, the “growth inhibition (GI)” value in [1], in experiment [4], in experiment [5] and in experiment [6] was “inactive” in each case. Besides, the IC50 is 13.6 µM in experiment [9] and 1.97 µM in experiment [3].

In the case of `CCCCOC(=O)[C@H]1O[C@@H](O[C@H]2CC[C@]3(C)[C@H]4CC=C5[C@@H]6CC(C)(C)CC[C@]6(C(=O)O[C@@H]6O[C@H](CO)[C@@H](O)[C@H](O)[C@H]6O)CC[C@@]5(C)[C@]4(C)CC[C@H]3C2(C)C)[C@H](O)[C@@H](O)[C@@H]1O`, the “growth inhibition (GI)” value in [1], in experiment [4], in experiment [5] and in experiment [6] was “inactive” throughout. The IC50 is 3.73 µM in [2] and 7.28 µM in [3].

As for `CC1(C)CC[C@]2(C(=O)O[C@@H]3O[C@H](CO)[C@@H](O)[C@H](O)[C@H]3O)CC[C@]3(C)C(=CC[C@@H]4[C@@]5(C)CC[C@H](O[C@@H]6O[C@H](C(=O)O[C@@H]7O[C@H](CO)[C@@H](O)[C@H](O)[C@H]7O)[C@@H](O[C@@H]7O[C@@H](CO)[C@H](O)[C@H]7O)[C@H](O)[C@H]6O)C(C)(C)[C@@H]5CC[C@]43C)[C@@H]2C1`, the “growth inhibition (GI)” value in experiment [1], in [4], in experiment [5] and in experiment [6] was “inactive” each time. Also, the IC50 amounted to 1.56 µM in experiment [2] and 1.87 µM in [3].

With `CC1(C)CC[C@]2(C(=O)O[C@@H]3O[C@H](CO)[C@@H](O)[C@H](O)[C@H]3O)CC[C@]3(C)C(=CC[C@@H]4[C@@]5(C)CC[C@H](O[C@@H]6O[C@H](C(=O)O)[C@@H](O)[C@H](O)[C@H]6O[C@H]6OC[C@@H](O)[C@H](O)[C@H]6O)C(C)(C)[C@@H]5CC[C@]43C)[C@@H]2C1` [PSEUDOGINSENOSIDE RT1], the “growth inhibition (GI)” value in experiment [1], in experiment [4], in [5] and in [6] was “inactive” in each case. The IC50 in experiment [2] was found to be 19.4 µM; in [3], 44.5 µM.
